Laboratory results: ChEMBL document CHEMBL3407460, “Synthesis of novel thiazole-based 8,9-dihydro-7H-pyrimido[4,5-b][1,4]diazepines as potential antitumor and antifungal agents” (2015)

Legend:
Type in all cases: functional
[1] = Antitumor activity against human Hs 578T cells after 48 hrs by Sulforhodamine B assay; conditions: for CC50: read-out: LC50 (the source's name)
In short: (§1)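 NCI 60-cell-line screen. Secondary five-dose test at 100, 10, 1.0, 0.1 and 0.01 µM with continuous drug exposure for 48 h. Cell growth was estimated by sulforhodamine B protein staining. […] LC50 was also reported.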

MCF7 = experiment: Antitumor activity against human MCF7 cells after 48 hrs by Sulforhodamine B assay; conditions: MCF7, 48 h; for CC50: read-out: LC50 (the source's name); in short: as §1
T47D = experiment: Antitumor activity against human T47D cells after 48 hrs by Sulforhodamine B assay; conditions: for CC50: read-out: LC50 (the source's name); in short: as §1
CCRF-CEM = experiment: Antitumor activity against human CCRF-CEM cells after 48 hrs by Sulforhodamine B assay; conditions: for CC50: read-out: LC50 (the source's name); in short: as §1
[2] = Antitumor activity against human UACC257 cells after 48 hrs by Sulforhodamine B assay; conditions: UACC-257, 48 h; for CC50: read-out: LC50 (the source's name); in short: as §1
HOP-62 = experiment: Antitumor activity against human HOP62 cells after 48 hrs by Sulforhodamine B assay; conditions: HOP-62, 48 h; in short: as §1
[3] = Antitumor activity against human COLO205 cells after 48 hrs by Sulforhodamine B assay; conditions: COLO 205, 48 h; for CC50: read-out: LC50 (the source's name); in short: as §1
SK-MEL-5 = experiment: Antitumor activity against human SK-MEL-5 cells after 48 hrs by Sulforhodamine B assay; conditions: SK-MEL-5, 48 h; for CC50: read-out: LC50 (the source's name); in short: as §1

Structure (SMILES)	GI50 [1]	CC50 [1]	GI50 (MCF7)	CC50 (MCF7)	GI50 (T47D)	CC50 (T47D)	GI50 (CCRF-CEM)	CC50 (CCRF-CEM)	GI50 [2]	CC50 [2]	GI50 (HOP-62)	LC50 (concentration giving 50% net cell kill) (HOP-62)	GI50 [3]	CC50 [3]	GI50 (SK-MEL-5)	CC50 (SK-MEL-5)
Cc1ccc(C2=Nc3c(N)ncnc3NC(c3sc(Cl)nc3Cl)C2)cc1 (configuration not stated)	2.44 µM	> 100 µM	3.56 µM	97.6 µM	3.35 µM	> 100 µM	3.21 µM	> 100 µM	6.76 µM	48.6 µM	3.72 µM	48.9 µM	4.18 µM	42.1 µM	3.69 µM	37.3 µM
Nc1ncnc2c1N=C(c1ccc3c(c1)OCO3)CC(c1sc(Cl)nc1Cl)N2 (configuration not stated)	2.35 µM	> 100 µM	2.81 µM	> 100 µM	5.36 µM	> 100 µM	3.02 µM	> 100 µM	14.6 µM	> 100 µM	5.32 µM	62.6 µM	3.48 µM	45.6 µM	3.43 µM	40.8 µM
